Test results from ChEMBL document CHEMBL3352728, “Synthesis and biological evaluation of 1,2,3-triazole linked aminocombretastatin conjugates as mitochondrial mediated apoptosis inducers” (Bioorg Med Chem, 2014).
Calls of active or inactive are those of the source. The calls are words filed in the database; no cut-off is given here.

How the values were obtained:
A549 [1] = assay: Induction of mitochondrial membrane potential loss in human A549 cells at 25 nM incubated for 48 hrs by JC1 dye staining based fluorescence assay; assay type: functional, cell-based
Summary of the method: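 A549 cells exposed to 25 nM for 48 h, then loaded with JC-1 for 20 min at 37 °C. JC-1 green monomer emission (525 nm) compared with red aggregate emission (590 nm) to read depolarization. CA-4 at 25 nM included.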

HepG2 = assay: Cytotoxicity against human HepG2 cells after 48 hrs by MTT assay; assay type: functional, cell-based; conditions: HepG2, 48 h
Summary of the method: (§1)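 MTT assay. Cells seeded at 1×10^4 per well in DMEM with 10% FBS and grown 24 h at 37 °C under CO2. Compounds diluted in medium, vehicle control included, 48 h exposure. MTT (5 mg/mL stock) added for 4 h, formazan dissolved in DMSO, absorbance read at 570 nm. IC50 taken as the average of three independent experiments.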

A549 [2] = assay: Induction of cell cycle arrest in human A549 cells assessed as accumulation at G0/G1 phase at 25 nM after 48 hrs by propidium iodide staining based flow cytometry (reference value: 87.75%); assay type: functional
A549 [3] = assay: Induction of cell cycle arrest in human A549 cells assessed as accumulation at S phase at 50 nM after 48 hrs by propidium iodide staining based flow cytometry (reference value: 4.69%); assay type: functional
A549 [4] = assay: Induction of cell cycle arrest in human A549 cells assessed as accumulation at subG1 phase at 25 nM after 48 hrs by propidium iodide staining based flow cytometry (reference value: 1.41%); assay type: functional
A549 [5] = assay: Induction of ROS generation in human A549 cells at 25 nM incubated for 48 hrs by DCFH-DA staining based fluorescence assay; assay type: functional, cell-based
Summary of the method: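 A549 cells exposed to 25 nM for 48 h, then loaded with 5 μM DCFH-DA for 30 min at 37 °C. DCF fluorescence read at ex 485/em 530 nm. CA-4 at 25 nM run in parallel.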

A549 [6] = assay: Induction of apoptosis in human A549 cells assessed as nuclear fragmentation at 25 nM incubated for 48 hrs by Hoechst staining based fluorescent microscopy; assay type: functional, cell-based
Summary of the method: (§2)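 A549 cells, 10,000 per coverslip, cultured 24 h, then exposed to 25 nM for 48 h. Stained with Hoechst 33258 (0.5 mg/mL) for 30 min at 37 °C and washed in PBS. Random fields imaged by fluorescence microscopy and scored qualitatively for chromatin condensation, nuclear fragmentation and apoptotic bodies.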

A549 [7] = assay: Induction of apoptosis in human A549 cells assessed as caspase-3 activation at 50 nM incubated for 48 hrs by ELISA method; assay type: functional
Summary of the method: (§3)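 A549 cells treated 48 h at 25 or 50 nM, with CA-4 at 50 nM as reference. Cells pelleted, PBS-washed, lysed 15 min and centrifuged. Supernatant assayed with a colorimetric caspase-3 kit. Mean ± SD from two experiments, each in triplicate.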

A549 [8] = assay: Induction of cell cycle arrest in human A549 cells assessed as accumulation at G0/G1 phase at 50 nM after 48 hrs by propidium iodide staining based flow cytometry (reference value: 87.75%); assay type: functional
A549 [9] = assay: Induction of apoptosis in human A549 cells assessed as apoptotic bodies level at 25 nM incubated for 48 hrs by Hoechst staining based fluorescent microscopy; assay type: functional, cell-based; summary of the method: as §2
ACHN = assay: Cytotoxicity against human ACHN cells after 48 hrs by MTT assay; assay type: functional, cell-based; summary of the method: as §1
A549 [10] = assay: Induction of apoptosis in human A549 cells assessed as caspase-3 activation at 25 nM incubated for 48 hrs by ELISA method; assay type: functional; summary of the method: as §3
Tubulin = assay: Inhibition of tubulin (unknown origin) polymerization incubated for 1 hr by fluorescence assay; assay type: protein-complex assay, Homo sapiens
A549 [11] = assay: Induction of cell cycle arrest in human A549 cells assessed as accumulation at subG1 phase at 50 nM after 48 hrs by propidium iodide staining based flow cytometry (reference value: 1.41%); assay type: functional
A549 [12] = assay: Induction of microtubule network disruption in human A549 cells at 25 nM incubated for 48 hrs by immunohistochemistry; assay type: cell-based
Summary of the method: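 A549 cells on glass coverslips exposed to 25 nM for 48 h, with CA-4 at 25 nM in parallel. Fixed in 3% paraformaldehyde/0.02% glutaraldehyde and permeabilized in methanol overnight at 4 °C. Blocked with 1% BSA, stained with mouse anti-tubulin primary and FITC-labelled anti-mouse IgG, and examined by fluorescence microscopy for microtubule network integrity.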

A549 [13] = assay: Cytotoxicity against human A549 cells after 48 hrs by MTT assay; assay type: functional, cell-based; conditions: A549, 48 h; summary of the method: as §1
Tubulin (Homo sapiens) [14] = molecular target: T1, Tubulin (Homo sapiens) (UniProt P68371+Q9H4B7+P0DPH7+P68366+Q13509+Q71U36+P04350+Q3ZCM7+P07437+P68363+Q9BQE3+Q6PEY2+Q13885+Q9BVA1+Q9BUF5); assay: Binding affinity to tubulin (unknown origin) incubated for 60 mins by colchicine competition assay; assay type: protein-complex assay
Summary of the method: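 Tubulin (3 μM) incubated with test agents (5, 10, 15, 20 μM) with and without 3 μM colchicine in 30 mM Tris buffer, 60 min at 37 °C. Tubulin–colchicine fluorescence read at ex 350/em 435 nm. Compound-alone signal subtracted from the compound+colchicine signal, Tris blank subtracted, values normalized to DMSO control. CA-4 positive control, taxol negative control.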

A549 [15] = assay: Induction of cell cycle arrest in human A549 cells assessed as accumulation at S phase at 25 nM after 48 hrs by propidium iodide staining based flow cytometry (reference value: 4.69%); assay type: functional
A549 [16] = assay: Induction of apoptosis in human A549 cells assessed as chromatin condensation at 25 nM incubated for 48 hrs by Hoechst staining based fluorescent microscopy; assay type: functional, cell-based; summary of the method: as §2
A549 [17] = assay: Induction of cell cycle arrest in human A549 cells assessed as accumulation at G2/M phase at 50 nM after 48 hrs by propidium iodide staining based flow cytometry (reference value: 6.15%); assay type: functional
A549 [18] = assay: Induction of DNA fragmentation in human A549 cells at 25 nM incubated for 48 hrs by agarose gel electrophoresis method; assay type: functional, cell-based
Summary of the method: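 A549 cells (1×10^6) plated for 24 h, then exposed to 25 nM for 48 h. Cells pelleted and lysed. Lysate treated with SDS and RNase A for 2 h at 56 °C, then proteinase K for 2 h at 37 °C. DNA precipitated with ammonium acetate and cold ethanol, redissolved in TE buffer, and laddering run on 2% agarose gel.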

HeLa = assay: Cytotoxicity against human HeLa cells after 48 hrs by MTT assay; assay type: functional, cell-based; summary of the method: as §1
Tubulin (Homo sapiens) [19] = molecular target: T1, Tubulin (Homo sapiens); assay: Inhibition of tubulin (unknown origin) polymerization at 3 uM incubated for 1 hr by fluorescence assay; assay type: protein-complex assay
Summary of the method: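 Fluorescence-reporter tubulin polymerization kit. PEM buffer with […], compounds at 3 μM final concentration. Fluorescence followed at ex 360/em 420 nm for 1 h at 37 °C. CA-4 positive control. Mean ± SD from two experiments, each in triplicate.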

MCF7 = assay: Cytotoxicity against human MCF7 cells after 48 hrs by MTT assay; assay type: functional, cell-based; conditions: MCF7, 48 h; summary of the method: as §1
A549 [20] = assay: Induction of cell cycle arrest in human A549 cells assessed as accumulation at G2/M phase at 25 nM after 48 hrs by propidium iodide staining based flow cytometry (reference value: 6.15%); assay type: functional

| SMILES | Activity (A549 [1]) | IC50 (HepG2) [µM] | Activity (A549 [2]) [%] | Activity (A549 [3]) [%] | Activity (A549 [4]) [%] | Activity (A549 [5]) | Activity (A549 [6]) | fold change (FC) (A549 [7]) | Activity (A549 [8]) [%] | Activity (A549 [9]) | IC50 (ACHN) [µM] | fold change (FC) (A549 [10]) | IC50 (Tubulin) [µM] | Activity (A549 [11]) [%] | Activity (A549 [12]) | IC50 (A549 [13]) [µM] | Activity (Tubulin (Homo sapiens) [14]) | Activity (A549 [15]) [%] | Activity (A549 [16]) | Activity (A549 [17]) [%] | also measured |
| --- | --- | --- | --- | --- | --- | --- | --- | --- | --- | --- | --- | --- | --- | --- | --- | --- | --- | --- | --- | --- | --- |
| COc1ccc(/C=C\c2cc(OC)c(OC)c(OC)c2)cc1NC(=O)c1cn(Cc2ccc(F)cc2)nn1 | Active | 0.058 | 75.42 | 7.93 | 1.52 | Active | Active | 3 | 61.99 | Active | 1.66 | 3 | 1.16 | 4.36 | Active | 0.053 | Active | 5.49 | Active | 25.73 | Activity (A549 [18]): Active; IC50 (HeLa): 0.068 µM; inhibition (Tubulin (Homo sapiens) [19]): 66.8%; IC50 (MCF7): 0.597 µM; Activity (A549 [20]): 17.57% |
| COc1ccc(Cn2cc(C(=O)Nc3cc(/C=C\c4cc(OC)c(OC)c(OC)c4)cc(OC)c3OC)nn2)cc1 | Active | 0.098 | 69.59 | 7.9 | 1.2 | Active | Active | 3 | 62.01 | Active | 1.7 | 3 | 0.95 | 3.46 | Active | 0.044 | Active | 7.84 | Active | 26.63 | Activity (A549 [18]): Active; IC50 (HeLa): 0.081 µM; inhibition (Tubulin (Homo sapiens) [19]): 70.9%; IC50 (MCF7): 0.818 µM; Activity (A549 [20]): 21.37% |
